ChEMBL document CHEMBL4715736, “Identification of anticancer agents based on the thieno[2,3-b]pyridine and 1H-pyrazole molecular scaffolds” (2016)

system: OVCAR-4; experiment: Growth inhibition of human OVCAR-4 cells assessed as cell growth at 10 uM incubated for 48 hrs by sulforhodamine B assay relative to control; assay type: functional; settings: read-out: Activity
In short: (§1)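 Run by the NCI Developmental Therapeutics Program as part of its 60-line human tumour panel. Each compound tested at a single 10 µM dose. Growth expressed as % relative to untreated control cells (100%).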

Structure (SMILES)	growth at 10 µM [%]
Cc1cccc(NC(=O)c2sc3nc4c(cc3c2N)C(=O)CCC4)c1	21

system: SW-620; experiment: Growth inhibition of human SW-620 cells assessed as cell growth at 10 uM incubated for 48 hrs by sulforhodamine B assay relative to control; assay type: functional; settings: read-out: Activity; in short: as §1

Structure (SMILES)	growth at 10 µM [%]
Cc1cccc(NC(=O)c2sc3nc4c(cc3c2N)C(=O)CCC4)c1	21

system: MCF7; experiment: Growth inhibition of human MCF7 cells assessed as cell growth at 10 uM incubated for 48 hrs by sulforhodamine B assay relative to control; assay type: functional; settings: read-out: Activity
In short: (§2)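 Submitted to the NCI Developmental Therapeutics Program for the NCI60 human tumour cell line panel. First screen at a single 10 µM concentration. Read-out is growth relative to untreated control cells set at 100%.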

Structure (SMILES)	growth at 10 µM [%]
Cc1cccc(NC(=O)c2sc3nc4c(cc3c2N)C(=O)CCC4)c1	16

system: CAKI-1; experiment: Growth inhibition of human CAKI-1 cells assessed as cell growth at 10 uM incubated for 48 hrs by sulforhodamine B assay relative to control; assay type: functional; settings: read-out: Activity
In short: (§3)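 NCI Developmental Therapeutics Program NCI60 panel. Compounds that were active in the 10 µM one-dose screen went on to dose–response testing. Growth at each concentration is expressed relative to untreated control (100%). GI50 (concentration giving 50% of maximal inhibition of proliferation) and TGI (concentration giving total growth inhibition) were derived from the curves.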

Structure (SMILES)	growth at 10 µM [%]
Cc1cccc(NC(=O)c2sc3nc4c(cc3c2N)C(=O)CCC4)c1	26

system: SNB-19; experiment: Growth inhibition of human SNB-19 cells assessed as cell growth at 10 uM incubated for 48 hrs by sulforhodamine B assay relative to control; assay type: functional; settings: read-out: Activity; in short: as §1

Structure (SMILES)	growth at 10 µM [%]
Cc1cccc(NC(=O)c2sc3nc4c(cc3c2N)C(=O)CCC4)c1	29

system: SNB-19; experiment: Growth inhibition of human SNB-19 cells assessed as cell growth at 100 uM incubated for 48 hrs by sulforhodamine B assay relative to control; assay type: functional; settings: read-out: Activity

Structure (SMILES)	growth at 100 µM [%]
Cc1cccc(NC(=O)c2sc3nc4c(cc3c2N)C(=O)CCC4)c1	-74

system: SF-295; experiment: Growth inhibition of human SF-295 cells assessed as cell growth at 0.01 uM incubated for 48 hrs by sulforhodamine B assay relative to control; assay type: functional; settings: read-out: Activity

Structure (SMILES)	growth at 0.01 µM [%]
Cc1cccc(NC(=O)c2sc3nc4c(cc3c2N)C(=O)CCC4)c1	88

system: SK-OV-3; experiment: Growth inhibition of human SK-OV-3 cells assessed as cell growth at 10 uM incubated for 48 hrs by sulforhodamine B assay relative to control; assay type: functional; settings: read-out: Activity; in short: as §1

Structure (SMILES)	growth at 10 µM [%]
Cc1cccc(NC(=O)c2sc3nc4c(cc3c2N)C(=O)CCC4)c1	3

system: COLO 205; experiment: Growth inhibition of human COLO 205 cells assessed as cell growth at 10 uM incubated for 48 hrs by sulforhodamine B assay relative to control; assay type: functional; settings: read-out: Activity; in short: as §3

Structure (SMILES)	growth at 10 µM [%]
Cc1cccc(NC(=O)c2sc3nc4c(cc3c2N)C(=O)CCC4)c1	-21

system: 786-0; experiment: Growth inhibition of human 786-0 cells assessed as cell growth at 10 uM incubated for 48 hrs by sulforhodamine B assay relative to control; assay type: functional; settings: read-out: Activity; in short: as §3

Structure (SMILES)	growth at 10 µM [%]
Cc1cccc(NC(=O)c2sc3nc4c(cc3c2N)C(=O)CCC4)c1	15

system: RPMI-8226; experiment: Growth inhibition of human RPMI-8226 cells assessed as cell growth at 10 uM incubated for 48 hrs by sulforhodamine B assay relative to control; assay type: functional; settings: read-out: Activity; in short: as §1

Structure (SMILES)	growth at 10 µM [%]
Cc1cccc(NC(=O)c2sc3nc4c(cc3c2N)C(=O)CCC4)c1	22

system: SK-MEL-2; experiment: Growth inhibition of human SK-MEL-2 cells assessed as cell growth at 10 uM incubated for 48 hrs by sulforhodamine B assay relative to control; assay type: functional; settings: read-out: Activity; in short: as §1

Structure (SMILES)	growth at 10 µM [%]
Cc1cccc(NC(=O)c2sc3nc4c(cc3c2N)C(=O)CCC4)c1	13

system: KM12; experiment: Growth inhibition of human KM12 cells assessed as cell growth at 1 uM incubated for 48 hrs by sulforhodamine B assay relative to control; assay type: functional; settings: read-out: Activity

Structure (SMILES)	growth at 1 µM [%]
Cc1cccc(NC(=O)c2sc3nc4c(cc3c2N)C(=O)CCC4)c1	19

system: HT-29; experiment: Growth inhibition of human HT-29 cells assessed as cell growth at 10 uM incubated for 48 hrs by sulforhodamine B assay relative to control; assay type: functional; settings: read-out: Activity; in short: as §2

Structure (SMILES)	growth at 10 µM [%]
Cc1cccc(NC(=O)c2sc3nc4c(cc3c2N)C(=O)CCC4)c1	-1

system: LOX IMVI; experiment: Growth inhibition of human LOX IMVI cells assessed as cell growth at 10 uM incubated for 48 hrs by sulforhodamine B assay relative to control; assay type: functional; settings: read-out: Activity; in short: as §2

Structure (SMILES)	growth at 10 µM [%]
Cc1cccc(NC(=O)c2sc3nc4c(cc3c2N)C(=O)CCC4)c1	24

system: MDA-MB-231; experiment: Growth inhibition of human MDA-MB-231 cells assessed as cell growth at 10 uM incubated for 48 hrs by sulforhodamine B assay relative to control; assay type: functional; settings: read-out: Activity; in short: as §2

Structure (SMILES)	growth at 10 µM [%]
Cc1cccc(NC(=O)c2sc3nc4c(cc3c2N)C(=O)CCC4)c1	20

system: T47D; experiment: Growth inhibition of human T47D cells assessed as cell growth at 10 uM incubated for 48 hrs by sulforhodamine B assay relative to control; assay type: functional; settings: read-out: Activity; in short: as §1

Structure (SMILES)	growth at 10 µM [%]
Cc1cccc(NC(=O)c2sc3nc4c(cc3c2N)C(=O)CCC4)c1	29

system: HCC 2998; experiment: Growth inhibition of human HCC 2998 cells assessed as cell growth at 10 uM incubated for 48 hrs by sulforhodamine B assay relative to control; assay type: functional; settings: read-out: Activity; in short: as §3

Structure (SMILES)	growth at 10 µM [%]
Cc1cccc(NC(=O)c2sc3nc4c(cc3c2N)C(=O)CCC4)c1	25

system: BT-549; experiment: Growth inhibition of human BT-549 cells assessed as cell growth at 10 uM incubated for 48 hrs by sulforhodamine B assay relative to control; assay type: functional; settings: read-out: Activity
In short: (§4)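 NCI Developmental Therapeutics Program NCI60 human tumour cell line panel, one-dose primary screen with every compound at 10 µM. Growth is expressed as % of untreated control cells (100%).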

Structure (SMILES)	growth at 10 µM [%]
Cc1cccc(NC(=O)c2sc3nc4c(cc3c2N)C(=O)CCC4)c1	32

system: HCT-15; experiment: Growth inhibition of human HCT-15 cells incubated for 48 hrs by sulforhodamine B assay; assay type: functional; settings: not given
In short: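 NCI60 panel at the NCI Developmental Therapeutics Program. Only compounds active in the 10 µM screen went to dose-response testing. GI50, the concentration giving 50% of maximal inhibition of proliferation, and TGI, the concentration giving total growth inhibition, were derived from the dose-response curves.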

Structure (SMILES)	GI50 [µM]	LC50 [µM]	TGI [µM]
Cc1cccc(NC(=O)c2sc3nc4c(cc3c2N)C(=O)CCC4)c1	0.27	> 100	> 100

system: NCI-H23; experiment: Growth inhibition of human NCI-H23 cells assessed as cell growth at 10 uM incubated for 48 hrs by sulforhodamine B assay relative to control; assay type: functional; settings: read-out: Activity; in short: as §2

Structure (SMILES)	growth at 10 µM [%]
Cc1cccc(NC(=O)c2sc3nc4c(cc3c2N)C(=O)CCC4)c1	28

system: NCI-H522; experiment: Growth inhibition of human NCI-H522 cells assessed as cell growth at 10 uM incubated for 48 hrs by sulforhodamine B assay relative to control; assay type: functional; settings: read-out: Activity; in short: as §2

Structure (SMILES)	growth at 10 µM [%]
Cc1cccc(NC(=O)c2sc3nc4c(cc3c2N)C(=O)CCC4)c1	-22

system: K562; experiment: Growth inhibition of human K562 cells assessed as cell growth at 10 uM incubated for 48 hrs by sulforhodamine B assay relative to control; assay type: functional; settings: read-out: Activity; in short: as §2

Structure (SMILES)	growth at 10 µM [%]
Cc1cccc(NC(=O)c2sc3nc4c(cc3c2N)C(=O)CCC4)c1	16

system: SF-539; experiment: Growth inhibition of human SF-539 cells incubated for 48 hrs by sulforhodamine B assay; assay type: functional; settings: not given
In short: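 NCI DTP 60-line human tumour panel. Dose-response curves were run only for ligands active in the initial 10 µM screen. GI50 (concentration giving 50% of maximal inhibition of proliferation) and TGI (concentration giving total growth inhibition) were derived from these curves.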

Structure (SMILES)	GI50 [µM]	TGI [µM]
Cc1cccc(NC(=O)c2sc3nc4c(cc3c2N)C(=O)CCC4)c1	0.167	0.462

same assay, conditions: read-out: LC50 (the source's name)

Structure (SMILES)	CC50 [µM]
Cc1cccc(NC(=O)c2sc3nc4c(cc3c2N)C(=O)CCC4)c1	≥ 100

system: MOLT-4; experiment: Growth inhibition of human MOLT-4 cells assessed as cell growth at 0.01 uM incubated for 48 hrs by sulforhodamine B assay relative to control; assay type: functional; settings: read-out: Activity

Structure (SMILES)	growth at 0.01 µM [%]
Cc1cccc(NC(=O)c2sc3nc4c(cc3c2N)C(=O)CCC4)c1	97

system: ACHN; experiment: Growth inhibition of human ACHN cells assessed as cell growth at 10 uM incubated for 48 hrs by sulforhodamine B assay relative to control; assay type: functional; settings: read-out: Activity; in short: as §4

Structure (SMILES)	growth at 10 µM [%]
Cc1cccc(NC(=O)c2sc3nc4c(cc3c2N)C(=O)CCC4)c1	25

system: DU-145; experiment: Growth inhibition of human DU-145 cells assessed as cell growth at 10 uM incubated for 48 hrs by sulforhodamine B assay relative to control; assay type: functional; settings: read-out: Activity; in short: as §3

Structure (SMILES)	growth at 10 µM [%]
Cc1cccc(NC(=O)c2sc3nc4c(cc3c2N)C(=O)CCC4)c1	6

system: SF-268; experiment: Growth inhibition of human SF-268 cells assessed as cell growth at 10 uM incubated for 48 hrs by sulforhodamine B assay relative to control; assay type: functional; settings: read-out: Activity; in short: as §1

Structure (SMILES)	growth at 10 µM [%]
Cc1cccc(NC(=O)c2sc3nc4c(cc3c2N)C(=O)CCC4)c1	33

system: OVCAR-8; experiment: Growth inhibition of human OVCAR-8 cells assessed as cell growth at 10 uM incubated for 48 hrs by sulforhodamine B assay relative to control; assay type: functional; settings: read-out: Activity; in short: as §1

Structure (SMILES)	growth at 10 µM [%]
Cc1cccc(NC(=O)c2sc3nc4c(cc3c2N)C(=O)CCC4)c1	37

system: CAKI-1; experiment: Growth inhibition of human CAKI-1 cells assessed as cell growth at 100 uM incubated for 48 hrs by sulforhodamine B assay relative to control; assay type: functional; settings: read-out: Activity; in short: as §3

Structure (SMILES)	growth at 100 µM [%]
Cc1cccc(NC(=O)c2sc3nc4c(cc3c2N)C(=O)CCC4)c1	-22

system: TK-10; experiment: Growth inhibition of human TK-10 cells assessed as cell growth at 10 uM incubated for 48 hrs by sulforhodamine B assay relative to control; assay type: functional; settings: read-out: Activity; in short: as §1

Structure (SMILES)	growth at 10 µM [%]
Cc1cccc(NC(=O)c2sc3nc4c(cc3c2N)C(=O)CCC4)c1	57

system: LOX IMVI; experiment: Growth inhibition of human LOX IMVI cells assessed as cell growth at 0.1 uM incubated for 48 hrs by sulforhodamine B assay relative to control; assay type: functional; settings: read-out: Activity

Structure (SMILES)	growth at 0.1 µM [%]
Cc1cccc(NC(=O)c2sc3nc4c(cc3c2N)C(=O)CCC4)c1	91
